These results are taken from ChEMBL document CHEMBL2150951, “Studies on the antimicrobial properties of N-acylated ciprofloxacins” (2012).

In assay [1] the test system is Staphylococcus aureus. The experiment in a line: Antibacterial activity against methicillin-resistant Staphylococcus aureus isolate CBD 635 at 50 ug per disc by Kirby-Bauer disc diffusion assay. The format is functional. The note with it: read-out: DIZ. The method, boiled down: (§1)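 Kirby-Bauer disk diffusion with 50 µg compound per 6 mm paper disk. Organisms were grown and plated by an earlier method. The zone-of-inhibition diameter was recorded to the nearest mm and averaged over three independent experiments. No zone was reported as 6 mm, the disk diameter.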

Assay [2] relates to Staphylococcus aureus. The experiment in a line: Antibacterial activity against methicillin-resistant Staphylococcus aureus isolate CBD 635. It counts as functional. An outline of the steps:
(§2)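 MIC against S. aureus strains was run by an earlier published procedure, tested in triplicate. Values were averaged and expressed as µg/ml of compound.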

The subject of assay [3] is Staphylococcus aureus. The experiment in a line: Antibacterial activity against methicillin-susceptible Staphylococcus aureus SH1000. It counts as functional. An outline of the steps: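 MIC in µg/ml, tested in triplicate and averaged, with ciprofloxacin as positive control.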
Assay [4] relates to Staphylococcus aureus. The experiment in a line: Antibacterial activity against methicillin-resistant Staphylococcus aureus ATCC 43300. The format is functional. An outline of the steps: as §2
In assay [5] the test system is Bacillus anthracis. Briefly: Antibacterial activity against Bacillus anthracis sterne at 50 ug per disc by Kirby-Bauer disc diffusion assay. The format is functional. The note with it: read-out: DIZ. The method, boiled down:
as §1

The test system of assay [6] is Enterococcus faecalis. Briefly: Antibacterial activity against Enterococcus faecalis DS16 at 50 ug per disc by Kirby-Bauer disc diffusion assay. The note with it: read-out: DIZ. The format is functional. The method, boiled down: (§3)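 Disks carried 50 µg of compound. Zone diameter was measured to the nearest mm and averaged over three independent experiments. A value of 6 mm, the disk diameter, was recorded where no inhibition was seen.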

Assay [7] can be described thus: Antibacterial activity against Bartonella henselae ATCC 49882 at 20 ug per disc after 7 days by Kirby-Bauer disc diffusion assay. The format is functional, Bartonella henselae str. Houston-1. The note with it: ATCC 49882, 168 h, read-out: DIZ. The method, boiled down:
(§4)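 Each paper disk was loaded with 20 µl of a 1 mg/ml solution, dried for 20 min and stored desiccated at 4 °C. Growth from 4-day plates was suspended in heart infusion broth to McFarland 2.0 and swabbed onto chocolate agar (heart infusion agar base with 5% bovine hemoglobin). Plates were incubated 1 week at 37 °C in 5% CO2. Zone diameter was read to the nearest mm, in triplicate and averaged.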

Assay [8] deals with Bartonella quintana. Briefly: Antibacterial activity against Bartonella quintana ATCC VR358 at 20 ug per disc after 7 days by Kirby-Bauer disc diffusion assay. The format is functional. The note with it: ATCC VR358, 168 h, read-out: DIZ. The method, boiled down:
as §4

In assay [9] the test system is Bartonella elizabethae. Briefly: Antibacterial activity against Bartonella elizabethae F9251 at 20 ug per disc after 7 days by Kirby-Bauer disc diffusion assay. It counts as functional. The note with it: F9251, 168 h, read-out: DIZ. An outline of the steps: as §4
Assay [10] has as its system Bartonella vinsonii. The experiment in a line: Antibacterial activity against Bartonella vinsonii ATCC VR152 at 20 ug per disc after 7 days by Kirby-Bauer disc diffusion assay. The format is functional. The note with it: ATCC VR152, 168 h, read-out: DIZ. An outline of the steps:
as §4

The nature of assay [11]: Antibacterial activity against Bartonella henselae ATCC 49882 after 7 days by agar dilution method. The note with it: ATCC 49882, 168 h. The format is functional, Bartonella henselae str. Houston-1. An outline of the steps:
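Agar dilution on chocolate agar containing compound at 10.0, 1.0 and 0.1 µg/ml, with 2-fold steps at and below 1.0 µg/ml for compounds active there. Controls were DMSO-only and drug-free plates. 25 µl of a McFarland 2.0 suspension in heart infusion broth was spotted and incubated 7 days at 37 °C in 5% CO2. Growth was scored +/− on duplicate plates; triplicate results were averaged.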

Assay [12] relates to Escherichia coli. Briefly: Antibacterial activity against Escherichia coli DH5alpha at 50 ug per disc by Kirby-Bauer disc diffusion assay. The format is functional. The note with it: DH5[alpha], read-out: DIZ. The method, boiled down:
as §3

Assay [13] deals with Escherichia coli. Briefly: Inhibition of Escherichia coli DNA gyrase-mediated formation of supercoiled form of pUC19 at 1 to 100 ug/mL by gel electrophoresis. The method, boiled down:
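Relaxed circular pUC19 was incubated with purified E. coli DNA gyrase and compound for 1 h at 37 °C. Relaxed and supercoiled DNA were resolved and quantified by gel electrophoresis.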

The nature of assay [14]: Antibacterial activity against Bartonella henselae Houston-1 infected in human HMEC1 cells assessed as intracellular bacterial load at 1 ug/mL incubated for 96 hrs followed by compound washout measured after 7 days relative to control. The format is functional, Bartonella henselae str. Houston-1. An outline of the steps:
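HMEC-1 cells grown in MCDB131 with 10% FBS, EGF and hydrocortisone were infected with B. henselae Houston-1 at MOI 100 for 4 h. Extracellular bacteria were killed with gentamicin (200 µg/ml, 1 h), then compound was added at 0.1 or 1.0 µg/ml for 96 h. After washing, cells were lysed with 0.1% saponin and lysates plated on chocolate agar for 7 days. CFU are given as a percentage of the media-only control.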

The structures appear in SMILES notation. In brackets after ≈: the same amount, converted by molar mass. Activity calls are given as the source filed them. No cut-off for these calls is given here.

With `CCCCC(=O)N1CCN(c2cc3c(cc2F)c(=O)c(C(=O)O)cn3C2CC2)CC1`, the zone of inhibition at 50 µg/disc in [1] came to 30 mm; in assay [5], 80 mm; in [6], 39 mm; in assay [12], 47 mm. The MIC was over 100 µg/mL in assay [2], 7.5 µg/mL (≈ 18.1 µM) in assay [3], 1 µg/mL (≈ 2.41 µM) in [4] and 5 µg/mL (≈ 12 µM) in assay [11]. Moreover, the zone of inhibition at 20 µg/disc in assay [7] was 38 mm; in assay [8], 35 mm; in [9], 35 mm; in [10], 57 mm.
In the case of `CC(C)(C)C(=O)N1CCN(c2cc3c(cc2F)c(=O)c(C(=O)O)cn3C2CC2)CC1`, the zone of inhibition at 50 µg/disc turned out to be 22 mm in assay [1], 80 mm in [5], 44 mm in assay [6] and 51 mm in assay [12]. The MIC in [2] is over 100 µg/mL; in [3] it was 7.5 µg/mL (≈ 18.1 µM); in assay [4], over 100 µg/mL. Besides, the zone of inhibition at 20 µg/disc stood at 40 mm in assay [7], 33 mm in assay [8], 36 mm in assay [9] and 36 mm in [10]. Further, the “gyrase inhibition (active/inactive)” value in assay [13] was “Active”.
For `CCCC(CCC)C(=O)N1CCN(c2cc3c(cc2F)c(=O)c(C(=O)O)cn3C2CC2)CC1`, the zone of inhibition at 50 µg/disc is 6 mm in [1], 72 mm in assay [5], 26 mm in assay [6] and 6 mm in [12]. Moreover, the MIC in [2] was over 100 µg/mL; in assay [3], 10 µg/mL (≈ 21.9 µM); in [4] it was over 100 µg/mL; in assay [11], 5 µg/mL (≈ 10.9 µM). The zone of inhibition at 20 µg/disc in [7] is 14 mm; in assay [8], 6 mm; in [9] it was 6 mm; in assay [10], 6 mm.
Turning to `CC(CC(=O)N1CCN(c2cc3c(cc2F)c(=O)c(C(=O)O)cn3C2CC2)CC1)CC(C)(C)C` (stereo unspecified), the zone of inhibition at 50 µg/disc in [1] came to 35 mm; in [5], 80 mm; in assay [6] it was 25 mm; in [12], 6 mm. Besides, the MIC in assay [2] was over 100 µg/mL; in assay [3] it was 25 µg/mL (≈ 53 µM); in [4], over 100 µg/mL; in assay [11], 1 µg/mL (≈ 2.12 µM). The zone of inhibition at 20 µg/disc worked out at 15 mm in [7], 7 mm in assay [8], 8 mm in assay [9] and 10 mm in assay [10]. Moreover, in assay [13], the “gyrase inhibition (active/inactive)” value was “Active”.
Turning to `CCCCCC(=O)N1CCN(c2cc3c(cc2F)c(=O)c(C(=O)O)cn3C2CC2)CC1`, the zone of inhibition at 50 µg/disc in assay [1] worked out at 36 mm; in [5], 77 mm; in [6] it was 38 mm; in [12], 30 mm. The MIC in assay [2] is over 100 µg/mL; in assay [3], 20 µg/mL (≈ 46.6 µM); in assay [4], 25 µg/mL (≈ 58.2 µM); in assay [11] it was 5 µg/mL (≈ 11.6 µM). For the same molecule, the zone of inhibition at 20 µg/disc in assay [7] is 31 mm; in [8] it was 30 mm; in assay [9] it was 30 mm; in [10], 21 mm. In assay [13], the “gyrase inhibition (active/inactive)” value was “Active”.
Take `CCCCC(CC)C(=O)N1CCN(c2cc3c(cc2F)c(=O)c(C(=O)O)cn3C2CC2)CC1` (stereo unspecified): the zone of inhibition at 50 µg/disc in [1] is 26 mm; in [5], 65 mm; in assay [6] it was 28 mm; in assay [12], 6 mm. Also, the results for the MIC in assay [2], in assay [3] and in assay [4] were over 100 µg/mL, 10 µg/mL (≈ 21.9 µM) and over 100 µg/mL, respectively. The zone of inhibition at 20 µg/disc in assay [7] was determined as 12 mm; in assay [8], 6 mm; in [9], 12 mm; in assay [10] it was 15 mm.
As to `CCC(CC)C(=O)N1CCN(c2cc3c(cc2F)c(=O)c(C(=O)O)cn3C2CC2)CC1`, the zone of inhibition at 50 µg/disc in [1] is 30 mm; in assay [5], 81 mm; in assay [6] it was 22 mm; in [12], 39 mm. Besides, the minimal inhibitory concentration (MIC) was over 100 µg/mL in assay [2], over 100 µg/mL in assay [3], 1 µg/mL (≈ 2.33 µM) in assay [4] and 5 µg/mL (≈ 11.6 µM) in assay [11]. The zone of inhibition at 20 µg/disc in assay [7] came out at 33 mm; in [8] it was 17 mm; in assay [9], 26 mm; in [10], 25 mm.
As to `CCCC(=O)N1CCN(c2cc3c(cc2F)c(=O)c(C(=O)O)cn3C2CC2)CC1`, the zone of inhibition at 50 µg/disc in assay [1] is 6 mm; in [5] it was 86 mm; in [6] it was 40 mm; in [12], 48 mm. Also, the MIC in assay [2] is over 100 µg/mL; in [3] it was over 100 µg/mL; in assay [4] it was over 100 µg/mL; in [11], 0.5 µg/mL (≈ 1.25 µM). Moreover, the zone of inhibition at 20 µg/disc in [7] turned out to be 34 mm; in assay [8], 29 mm; in assay [9], 42 mm; in [10], 44 mm. Further, the Activity result in assay [14] is “<=10%”.
With `CCCCCCCCC(=O)N1CCN(c2cc3c(cc2F)c(=O)c(C(=O)O)cn3C2CC2)CC1`, the zone of inhibition at 50 µg/disc in assay [1] came to 22 mm; in [5] it was 55 mm; in [6], 23 mm; in assay [12], 30 mm. The MIC in [2] was over 100 µg/mL; in assay [3], 10 µg/mL (≈ 21.2 µM); in [4], 10 µg/mL (≈ 21.2 µM); in assay [11] it was 10 µg/mL (≈ 21.2 µM). The zone of inhibition at 20 µg/disc in assay [7] was found to be 6 mm; in assay [8] it was 11 mm; in assay [9], 12 mm; in [10], 14 mm.
Regarding `CCCCCCC(=O)N1CCN(c2cc3c(cc2F)c(=O)c(C(=O)O)cn3C2CC2)CC1`, the zone of inhibition at 50 µg/disc in assay [1] came to 30 mm; in assay [5], 71 mm; in [6], 36 mm; in assay [12], 45 mm. Besides, the MIC in assay [2] was over 100 µg/mL; in [3] it was 25 µg/mL (≈ 56.4 µM); in [4], over 100 µg/mL; in assay [11], 10 µg/mL (≈ 22.5 µM). Also, the zone of inhibition at 20 µg/disc in [7] is 28 mm; in [8], 20 mm; in [9] it was 20 mm; in [10], 22 mm.
As for `CCCCCCCC(=O)N1CCN(c2cc3c(cc2F)c(=O)c(C(=O)O)cn3C2CC2)CC1`, the zone of inhibition at 50 µg/disc in assay [1] turned out to be 6 mm; in [5] it was 65 mm; in [6], 29 mm; in [12] it was 6 mm. Also, the minimum inhibitory concentration (MIC) is over 100 µg/mL in assay [2], 25 µg/mL (≈ 54.6 µM) in assay [3], 25 µg/mL (≈ 54.6 µM) in [4] and 10 µg/mL (≈ 21.9 µM) in assay [11]. Further, the zone of inhibition at 20 µg/disc in [7] was found to be 16 mm; in assay [8] it was 14 mm; in assay [9], 14 mm; in assay [10] it was 15 mm.
Consider `O=C(O)c1cn(C2CC2)c2cc(N3CCN(C(=O)c4ccccc4)CC3)c(F)cc2c1=O`, for which the zone of inhibition at 50 µg/disc in assay [1] turned out to be 6 mm; in assay [5], 49 mm; in assay [6] it was 6 mm; in assay [12] it was 6 mm. Further, the MIC in assay [2] is over 100 µg/mL; in assay [3], 25 µg/mL (≈ 57.4 µM); in [4], over 100 µg/mL; in assay [11], 0.2 µg/mL (≈ 0.459 µM). In addition, the zone of inhibition at 20 µg/disc in assay [7] turned out to be 21 mm; in [8] it was 7 mm; in assay [9] it was 13 mm; in [10] it was 12 mm.
